This is a sample that favours compounds with a hit; in the whole collection about 3% have one here.
UBC13 polyUb – human UBC13 polyubiquitination inhibition. P61088. 330,000 tested, 0.47% active. inhibition, % at 20 µM. UBC13 polyubiquitin chain formation, TR-FRET. AID 485273; in the data active = inhibition above about 45%, passing the limit was not always enough
Target sequence (P61088 whole entry, looked up): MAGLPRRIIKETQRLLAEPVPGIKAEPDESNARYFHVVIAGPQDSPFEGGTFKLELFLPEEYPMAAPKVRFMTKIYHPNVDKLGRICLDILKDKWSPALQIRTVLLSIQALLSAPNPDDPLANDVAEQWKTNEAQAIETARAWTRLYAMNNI
iPSC survival up – increases survival of single human iPS cells; survival enhancement, % at 20 µM; 360,000 tested, 0.044% active; hiPSC single-cell survival, ATPlite luminescence; 100% = ROCK inhibitor wells, 0% = DMSO; AID 602274; in the data active = survival enhancement above about 18%;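 note: cells exposed to compounds for 16 hours before the ATP read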
beta cell repl – induces beta-cell replication in MIN6 cells; MIN6 cells proliferation, ATPlite luminescence, 48 h; cells starved in 0.2% serum; 100% = growth in 10% serum; proliferation, % at 10 µM; 330,000 tested, 0.29% active; AID 2380;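 active = compounds whose signal lies at least 3.5 SD above the mean of all wells on their plate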
MPTP block – blocks calcium-induced mitochondrial swelling; isolated mouse mitochondria, Ca2+ swelling absorbance, 30 min; inhibition, % at 10 µM; 360,000 tested, 1.4% active;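 active = inhibition of 50% or more, scaled per plate between neutral and stimulator controls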
Apaf1 inhib – inhibitors of human Apaf-1 apoptosome; O14727; reconstituted apoptosome caspase-3 activity, DEVD-Rh110 fluorescence; inhibition, % at 20 µM; 330,000 tested, 0.71% active; AID 489030; active = inhibition of at least 40% at 20 µM
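System: Apoptosome proteins | Medium: Hepes pH 7.5 with detergent and BSA | Also added: Cytochrome c trigger plus (Z-DEVD)2-Rh110 caspase-3 substrate | Incubation: 30 min compound preincubation, 50 min activation, room temperature | Detection: Rhodamine 110 fluorescence at Ex 480/Em 540 nm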
Granule exo inh – lytic granule exocytosis inhibition. TALL-104 LAMP-1 surface exposure, flow cytometry; cells stimulated with thapsigargin and PMA. inhibition, % at 10 µM. 360,000 tested, 0.66% active. AID 651702;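 active = inhibition above about 55%, limit read from the data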
Hits are given with their value; . = inactive; / = not tested or not shown; ! = not confirmed by another sample.

SMILES | UBC13 polyUb | iPSC survival up | beta cell repl | MPTP block | Apaf1 inhib | Granule exo inh
CN(C)Cc1cc(O)c(CN(C)C)cc1O | . | . | . | . | 65 | .
Cc1ccc(NC(=O)Cn2c(O)c(N=NS(=O)(=O)c3ccc(C)cc3)c3ccccc32)cc1 | . | . | . | . | . | 56
CC1CNCCN1S(=O)(=O)c1cccc2cnccc12 (configuration not stated) | . | 20! | . | . | . | .
CC(C)C[C@@H](CN1CCC[C@H]1CN1C(=O)C(=O)NC[C@@H]1Cc1ccccc1)N1C[C@H](Cc2ccccc2)N(CCc2ccccc2)C(=O)C1=O | / | . | / | . | / | .
C=CCn1c(N)c(C(=O)Nc2cccc(C)c2)c2nc3ccccc3nc21 | . | . | . | . | 48 | .
C#CCOCCOCCOCCNc1nc(N2CCN(C(=O)[C@H](CCCN=C(N)N)n3cc(C(N)[C@@H](C)CC)nn3)CC2)nc(N2CCN(C(=O)[C@H](CCC(=O)O)n3cc([C@@H](N)CC(N)=O)nn3)CC2)n1 (some centres not stated) | . | . | . | . | . | .
O=C(CC1SC2=NCCN2C1=O)Nc1ccc(Br)cc1 (configuration not stated) | . | . | . | . | . | .
O=C(COC(=O)c1ccccc1Sc1ccc(C(F)(F)F)cc1[N+](=O)[O-])NC(=O)NC1CCCC1 | . | . | . | . | 40 | .
CCOc1cccc(C(=O)Nc2ccccc2C(=O)N2CCOCC2)c1 | . | . | . | . | . | .
O=[N+]([O-])c1ccc(S(=O)(=O)c2cccc(C(F)(F)F)c2)nc1 | . | . | . | . | . | 60
CN(c1ccc(OCC(=O)OCC(=O)c2c(N)n(C)c(=O)n(C)c2=O)cc1)S(=O)(=O)c1ccc2ccccc2c1 | . | . | . | . | . | 69
C#CCOCCOCCOCCNc1nc(N2CCN(C(=O)C([C@@H](C)CC)n3cc(C(N)Cc4ccc(O)cc4)nn3)CC2)nc(N2CCN(C(=O)[C@H](CCC(=O)O)n3cc(C(N)Cc4ccc(O)cc4)nn3)CC2)n1 (some centres not stated) | . | . | . | . | . | 64
COc1ccc(/C=C(\C#N)c2nc3ccccc3[nH]2)cc1O | . | . | . | . | . | .
O=C1C=C(O)c2cccc(O)c2C1=O | . | . | . | . | 44 | .
O=C(NCC(c1ccco1)N1CCc2ccccc2C1)C(=O)Nc1cc(F)ccc1F (configuration not stated) | . | . | . | . | . | .
CCOC(=O)/C(=C\c1cccnc1)C(=O)c1cc(C(C)=O)c(Nc2ccccc2)s1 | . | . | . | . | . | 60
O=C(N/N=C/c1ccc(Br)cc1)c1cc[n+](Cc2ccccc2)cc1 | . | . | . | . | . | .
O=C(O)c1ccc2nc(-c3ccco3)c(-c3ccco3)nc2c1 | . | . | . | . | 62 | .
COc1ccc(NC(=O)c2ccc(NC(=O)c3cccs3)cc2)cc1 | . | . | . | . | . | .
O=Cc1cccnc1SCc1ccccc1 | . | . | . | . | . | 64
CS(=O)(=O)c1nc(S(=O)(=O)c2ccc(Cl)cc2)c(N2CCC(O)CC2)s1 | . | . | . | . | . | .
C/C(N)=C(/C#N)C(=O)CN1C(=O)NC(Cc2c[nH]c3ccccc23)C1=O (configuration not stated) | . | . | . | . | . | .
CCN(CC)c1ccc(/C=C2/SC(=O)N(C(C)C)C2=O)o1 | / | . | / | . | / | 78
CCOC(=O)C1(C)CCN1C(=O)c1ccccc1OC(F)(F)F (configuration not stated) | / | . | / | . | / | .
O=Cc1cnc2ccccc2c1-c1ccccc1 | . | . | . | . | . | 80
SMILES | UBC13 polyUb | iPSC survival up | beta cell repl | MPTP block | Apaf1 inhib | Granule exo inh
CC(=O)N(c1ccccc1)c1ccccc1[N+](=O)[O-] | / | . | / | . | / | .
COc1ccc(NC(=O)c2cc(C3CCCCN3C(=O)OCCF)on2)c(C)c1 (configuration not stated) | / | . | / | . | / | .
Cc1nc2ccccn2c1C(=O)/C=C/c1ccc(F)cc1 | . | . | . | . | . | .
N#Cc1c(N)n(CCCN2CCOCC2)c2nc3ccccc3nc12 | . | . | . | . | . | .
O=C(N/N=C/c1cc(Br)c(O)c(Br)c1O)c1cccnc1 | . | . | . | . | . | 65
O=C1/C(=C/c2ccccc2O)SC(=S)N1Cc1cccnc1 | . | . | . | . | . | 58
COc1ccc(CNCC(O)(c2ccc(Cl)cc2)c2ccc(Cl)cc2)cc1OC | . | . | . | . | 42 | .
Cc1ccccc1-n1c(SCC(=O)c2c(N)n(C3CC3)c(=O)[nH]c2=O)nnc1N1CCOCC1 | . | . | . | . | . | .
O=C(c1ccc(NS(=O)(=O)/C=C/c2ccccc2)cc1)N1CCCCC1 | . | . | . | . | . | .
CC1(C)CC[C@]2(C(=O)O)CC[C@]3(C)C(=CCC4[C@@]5(C)CC[C@H](O)C(C)(C)C5CC[C@]43C)C2C1 (some centres not stated) | / | . | / | . | / | 56
COc1ccc(/C=C(\C#N)c2nc3ccc(C)cc3[nH]2)cc1Oc1ccc(C(F)(F)F)cc1[N+](=O)[O-] | . | . | . | . | . | .
Cc1ccc(S(=O)(=O)N2CCC(C(=O)OCC(=O)N(C)Cc3ccccc3)CC2)cc1C | . | . | . | . | . | .
C=CS(=O)(=O)c1ccc(Oc2ccc(S(=O)(=O)C=C)cc2)cc1 | . | . | . | . | . | 89
COc1ccc(OC)c(NC(=O)CC2Oc3ccccc3NC2=O)c1 (configuration not stated) | . | . | . | . | . | .
COc1ccccc1C(=O)COC(=O)Cc1ccccc1F | . | . | . | . | . | .
Cc1ccc(NC2=C(Cl)C(=O)c3ccccc3C2=O)cc1 | / | . | / | . | / | 74
CCCCC[C@H](C)N1C[C@@H](COCc2ccccc2)Oc2cc(N3CC[C@H](O)C3)ccc2S1(=O)=O | / | . | / | . | / | .
CCN1C/C(=C/c2cccc([N+](=O)[O-])c2)C(=O)/C(=C/c2cccc([N+](=O)[O-])c2)C1 | / | 38 | / | . | / | 64
C=CC(=O)N1C/C(=C/c2ccc(F)cc2)C(=O)/C(=C\c2ccc(F)cc2)C1 | / | . | / | . | / | 94
Cc1cccc(N2CCN(C(=S)Nc3ccc4nc(N5CCN(C)CC5)cc(C)c4c3)CC2)c1C | / | . | / | . | / | 63
C/C(CCc1oc2c(Br)cc(Br)cc2c1-c1ccc(C)o1)=N\O | . | . | . | . | . | 83
Cc1ccc2nc(C)cc(Nc3ccc([N+](=O)[O-])cc3)c2c1 | / | . | / | . | / | 83
CCOc1ccc(C(C)=O)cc1N1C(=O)C2C3C=CC(O3)C2C1=O (configuration not stated) | . | . | . | . | . | 105
Cc1ccccc1OCC(=O)NNC(=O)C1CCN(c2ncnc3sc(C)c(C)c23)CC1 | . | . | . | . | . | .
Cc1c(C(=O)NCc2ccccc2C(F)(F)F)sc(=O)n1Cc1ccc2ccccc2c1 | / | 20 | / | . | / | .
Cc1cc(N2CCCC2)c(F)cc1/C=C\[N+](=O)[O-] | / | . | / | . | / | 74
COc1ccc(OC)c(N(CC(=O)NN=C2CCN(C)CC2)S(=O)(=O)c2ccccc2)c1 | . | . | . | . | . | .
Cc1ccccc1-c1nc2ccccc2c(=O)n1/N=C/c1ccccc1[N+](=O)[O-] | . | . | . | . | . | 67
